Results published in ChEMBL document CHEMBL4229446, “Development of Novel Monoamine Oxidase-B (MAO-B) Inhibitors with Reduced Blood-Brain Barrier Permeability for the Potential Management of Noncentral Nervous System (CNS) Diseases” (J Med Chem, 2018).

Legend:
[1] = target: T1, Amine oxidase [flavin-containing] A (Homo sapiens, UniProt P21397); assay: Inhibition of human recombinant MAO-A expressed in baculovirus infected BTI-TN-5B1-4 insect cells using tyramine as substrate preincubated for 1 hr followed by substrate addition and measured after 30 mins by resazurin dye-based fluorescence assay
T1 sequence (P21397 whole entry): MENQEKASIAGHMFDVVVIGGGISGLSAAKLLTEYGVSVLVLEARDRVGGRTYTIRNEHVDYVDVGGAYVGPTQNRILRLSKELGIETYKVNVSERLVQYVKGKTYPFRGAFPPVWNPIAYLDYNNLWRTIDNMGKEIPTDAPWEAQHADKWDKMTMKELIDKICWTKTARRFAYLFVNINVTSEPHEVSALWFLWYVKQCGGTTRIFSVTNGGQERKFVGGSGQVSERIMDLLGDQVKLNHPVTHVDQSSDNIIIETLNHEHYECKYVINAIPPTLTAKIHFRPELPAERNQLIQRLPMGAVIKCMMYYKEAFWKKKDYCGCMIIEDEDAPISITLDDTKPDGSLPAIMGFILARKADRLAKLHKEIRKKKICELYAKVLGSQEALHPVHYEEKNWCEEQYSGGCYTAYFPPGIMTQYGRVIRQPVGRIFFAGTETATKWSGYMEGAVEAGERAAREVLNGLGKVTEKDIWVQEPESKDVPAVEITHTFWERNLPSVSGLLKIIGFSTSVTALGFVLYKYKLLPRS

[2] = target: T2, Amine oxidase [flavin-containing] B (Homo sapiens, UniProt P27338); assay: Inhibition of human recombinant MAO-B expressed in baculovirus infected BTI-TN-5B1-4 insect cells using benzylamine as substrate preincubated for 1 hr followed by substrate addition and measured after 30 mins by resazurin dye-based fluorescence assay; format: cell-based
T2 sequence (P27338 whole entry): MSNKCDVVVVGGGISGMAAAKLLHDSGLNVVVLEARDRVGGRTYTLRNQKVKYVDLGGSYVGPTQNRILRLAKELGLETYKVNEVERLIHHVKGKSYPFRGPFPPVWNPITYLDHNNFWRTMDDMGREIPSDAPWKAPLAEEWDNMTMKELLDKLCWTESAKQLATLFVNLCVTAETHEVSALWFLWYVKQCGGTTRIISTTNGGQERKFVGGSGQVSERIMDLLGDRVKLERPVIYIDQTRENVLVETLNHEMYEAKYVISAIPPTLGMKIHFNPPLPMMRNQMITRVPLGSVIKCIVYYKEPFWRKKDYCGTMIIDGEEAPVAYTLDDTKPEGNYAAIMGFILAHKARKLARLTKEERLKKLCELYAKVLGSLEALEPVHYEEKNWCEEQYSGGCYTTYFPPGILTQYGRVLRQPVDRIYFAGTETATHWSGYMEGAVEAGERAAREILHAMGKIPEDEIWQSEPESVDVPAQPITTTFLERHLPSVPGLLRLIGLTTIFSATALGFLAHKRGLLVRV

[3] = AUClast in C57BL/6 mouse plasma at 22 mg/kg, iv administered as single dose measured 24 hrs by UPLC-MS/MS analysis; format: ADME, organism-based; parameters: dose 22 mg/kg, time 0 - last, route intravenous
Outline: (§1)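 21 animals dosed at 0 min, 3 sacrificed at each of 0, 5, 15, 30 min, 1, 4 and 24 h. Plasma was extracted by protein precipitation with phospholipid removal. Brain was weighed, bead-homogenised in 50 mM ammonium formate and extracted in acidified organic solvent. Quantified by UPLC-MS/MS (MRM). Brain ng/g taken as ng/mL. Parameters came from noncompartmental analysis. Kp = AUClast brain/plasma.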

Mus musculus [4] = assay: Acute toxicity in C57BL/6 mouse assessed as abnormal clinical signs at […], iv administered as single dose measured after 24 hrs post-injection; format: organism-based; conditions: in vivo
[5] = Metabolic stability in mouse liver microsomes assessed as parent compound remaining at 1 uM after 60 mins in presence of NADPH by UPLC-MS/MS analysis; format: ADME, microsome; conditions: read-out: Stability
Outline: (§2)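 Compound at 1 μM with 0.5 mg/mL mouse or human liver microsomes in 100 mM potassium phosphate pH 7.4, 3.3 mM MgCl2, 1 mM NADPH, at 37 °C. Started with NADPH; minus-NADPH control run. Stopped at 0, 5, 15, 30, 45 and 60 min with acetonitrile/formic acid plus internal standard. Parent remaining by UPLC-MS/MS, in triplicate.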

[6] = Metabolic stability in mouse plasma assessed as parent compound remaining at 5 uM after 4 hrs by UPLC-MS/MS analysis; format: ADME, cell-free; conditions: read-out: Stability
Outline: (§3)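 Compound at 5 μM was incubated in mouse or human plasma at 37 °C with shaking. Sampled at 0, 5, 15, 30, 60, 120 and 240 min and stopped with ice-cold acetonitrile/0.1% formic acid containing internal standard. Supernatants analysed by UPLC-MS/MS for parent remaining. Run in triplicate.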

[7] = Metabolic stability in cryopreserved mouse hepatocytes assessed as parent compound remaining at 1 uM after 60 mins by UPLC-MS/MS analysis; format: ADME, cell-based, Hepatocyte; conditions: read-out: Stability
[8] = Metabolic stability in human plasma assessed as parent compound remaining at 5 uM after 4 hrs by UPLC-MS/MS analysis; format: ADME, cell-free; conditions: read-out: Stability; outline: as §3
[9] = AUClast in C57BL/6 mouse brain at 22 mg/kg, iv administered as single dose measured 24 hrs by UPLC-MS/MS analysis; format: ADME, organism-based; parameters: dose 22 mg/kg, route intravenous, time 0 - last; outline: as §1
[10] = Cmax in C57BL/6 mouse plasma at 22 mg/kg, iv administered as single dose measured 24 hrs by UPLC-MS/MS analysis; format: ADME, organism-based; parameters: dose 22 mg/kg, route intravenous; outline: as §1
Mus musculus [11] = assay: Acute toxicity in C57BL/6 mouse assessed as abnormal clinical signs at […], sc administered as single dose measured after 24 hrs post-injection; format: organism-based; conditions: in vivo
[12] = Ratio of AUClast in brain to plasma in C57BL/6 mouse at 22 mg/kg, iv administered as single dose measured 24 hrs by UPLC-MS/MS analysis; format: ADME, organism-based; outline: as §1
Mus musculus [13] = assay: Acute toxicity in C57BL/6 mouse assessed as abnormal clinical signs at […], po administered as single dose measured after 24 hrs post-injection; format: organism-based; conditions: in vivo
[14] = Tmax in C57BL/6 mouse brain at 22 mg/kg, iv administered as single dose measured 24 hrs by UPLC-MS/MS analysis; format: ADME, organism-based
Outline: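 Brains weighed, portion bead-homogenised in 50 mM ammonium formate, extracted in acidified organic solvent, quantified by UPLC-MS/MS. ng/g taken as ng/mL. Tmax from noncompartmental analysis.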

[15] = Tmax in C57BL/6 mouse plasma at 22 mg/kg, iv administered as single dose measured 24 hrs by UPLC-MS/MS analysis; format: ADME, organism-based
Outline: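 Plasma cleaned by protein precipitation with phospholipid removal, then UPLC-MS/MS in MRM mode. Tmax obtained by noncompartmental analysis.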

[16] = Metabolic stability in human liver microsomes assessed as parent compound remaining at 1 uM after 60 mins by UPLC-MS/MS analysis; format: ADME, microsome; conditions: liver microsomes, read-out: Stability; outline: as §2
[17] = Apparent half-life of the terminal disposition phase in C57BL/6 mouse plasma at 22 mg/kg, iv administered as single dose measured 24 hrs by UPLC-MS/MS analysis; format: ADME, organism-based; conditions: read-out: t1/2 lambda z (converted); outline: as §1
[18] = Efflux ratio of apparent permeability in MDCK-WT cells at 10 uM after 1 hr in absence of P-gp inhibitor verapamil by UPLC-MS/MS analysis; conditions: dog
[19] = Cmax in C57BL/6 mouse brain at 22 mg/kg, iv administered as single dose measured 24 hrs by UPLC-MS/MS analysis; format: ADME, organism-based; parameters: dose 22 mg/kg, route intravenous; outline: as §1
P-gp (MDR1) = assay: Efflux ratio of apparent permeability in MDCK2-MDR1 cells at 10 uM after 1 hr in absence of P-gp inhibitor verapamil by UPLC-MS/MS analysis; format: ADME, cell-based, Canis lupus familiaris; conditions: dog, MDCK-MDR1
Outline: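 MDCK-WT (MEM-α/10% FBS) or MDCK-MDR1 II (DMEM/10% FBS) cells were grown 3 days on 12-well transwells. Integrity was checked by TEER and 100 μM Lucifer yellow. Cells were washed in HBSS/10 mM HEPES. Compound at 10 μM was added apically or basally, in triplicate, ±100 μM verapamil. Receiver sampled at 1 h by UPLC-MS/MS. Efflux ratio = Papp B→A / Papp A→B.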

SMILES | IC50 [1] | IC50 [2] | further results
COC(=O)c1ccc(COc2ccc(C[C@@H](C)N(C)CC(=O)O)cc2)cc1 | > 50 µM |  | 
C[C@H](Cc1ccc(OCc2cc(Cl)ccc2Cl)cc1)N(C)CC(=O)O | > 50 µM | 1.38 µM | 
C[C@H](Cc1ccc(OCc2ccccc2Cl)cc1)N(C)CC(=O)O | > 50 µM | 0.713 µM | 
COC(=O)[C@H](Cc1ccc(OCc2cccc(Cl)c2)cc1)N(C)CC(=O)O | > 50 µM | 1.26 µM | 
C[C@H](Cc1ccc(OCc2ccccc2C#N)cc1)N(C)CC(=O)O | > 50 µM | 14.1 µM | 
COC(=O)[C@H](Cc1ccc(OCc2ccccc2)cc1)N(C)CC(=O)O | > 50 µM | 7.93 µM | 
C[C@H](Cc1ccc(OCc2ccc(Cl)c(Cl)c2)cc1)N(C)CC(=O)O | 41.4 µM | 0.218 µM | AUC(0-t) at 24 h [3]: 82000 ng·h/mL; Activity (Mus musculus [4]): Non-Toxic; remaining at 1 h, 1 µM [5]: 89.5%; remaining at 4 h, 5 µM [6]: ≥ 75%; remaining at 1 h, 1 µM [7]: ≥ 90%; remaining at 4 h, 5 µM [8]: ≥ 75%; AUC(0-t) at 24 h [9]: 7450 ng·h/mL; Cmax [10]: 16200 ng/mL; Activity (Mus musculus [11]): Non-Toxic; Kp at 24 h [12]: 0.09; Activity (Mus musculus [13]): Non-Toxic; Tmax [14]: 4 h; Tmax [15]: 5 min; remaining at 1 h, 1 µM [16]: ≥ 90%; half-life [17]: 3.97 h; efflux ratio at 1 h, 10 µM [18]: 1.45; Cmax [19]: 455 ng/mL; efflux ratio at 1 h, 10 µM (P-gp (MDR1)): 3.07
C#CCN(C)[C@H](C)Cc1ccc(OCc2ccccc2)cc1 | 0.161 µM | 0.005 µM | 
C[C@H](Cc1ccc(OCc2ccccn2)cc1)N(C)CC(=O)O | > 50 µM |  | 
COc1cccc(COc2ccc(C[C@@H](C)N(C)CC(=O)O)cc2)c1 |  | 2.11 µM | 
C[C@H](Cc1ccc(OCc2ccc(C#N)cc2)cc1)N(C)CC(=O)O | > 50 µM | 3.75 µM | 
CN(CC(=O)O)[C@H](COCc1ccccc1)Cc1ccc(OCc2ccccc2)cc1 | > 50 µM | 8 µM | 
